Our source for the IC50 values is ChEMBL document CHEMBL1932993, “Synthesis and cytotoxicity of O,O'-dialkyl {[2-(substituted phenoxy)acetamido](substituted phenyl)methyl}phosphonates” (Eur J Med Chem, 2012).

Experiment [1] has as its system KB. Kind of experiment: Cytotoxicity against human KB cells after 72 hrs ny MTT assay. It is filed as functional, cell-based. The method in brief: (§1)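 Cells grown in RPMI 1640 with 10% fetal calf serum and seeded at 2 × 10^4/mL. They were held 12 h at 37 °C in 5% CO2, then exposed to compound for 3 days at 37 °C. MTT formazan was dissolved and absorbance read at 570 nm. IC50 is the concentration giving 50% growth inhibition versus untreated controls. At least 3 independent experiments.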
On the technique in general: Formazan colour is commonly taken as a measure of viable cells.

The nature of experiment [2]: Cytotoxicity against human CNE2 cells after 72 hrs ny MTT assay. It is filed as functional, cell-based. Particulars: CNE-2, 72 h. The gist of the method:
as §1

Take `COP(=O)(OC)C(NC(=O)COc1ccc(Cl)cc1Cl)c1ccccc1` (centres undefined): the IC50 in experiment [1] and in experiment [2] was greater than 50 µM each time.

Consider `COc1ccc(C(NC(=O)COc2ccc(Cl)cc2Cl)P(=O)(OC)OC)cc1` (centres undefined), for which the IC50 in experiment [1] and in experiment [2] was greater than 50 µM in each case.

As to `CCCCOP(=O)(OCCCC)C(NC(=O)COc1ccccc1Cl)c1ccccc1` (centres undefined), the results for the IC50 in experiment [1] and in experiment [2] were 15.8 µM and 11.4 µM, respectively.

Regarding `COP(=O)(OC)C(NC(=O)COc1ccc(Cl)cc1Cl)c1ccc(C)cc1` (centres undefined), the IC50 in experiment [1] and in experiment [2] was greater than 50 µM each time.

As for `CCCOP(=O)(OCCC)C(NC(=O)COc1ccc(Cl)cc1)c1ccccc1` (centres undefined), the IC50 in experiment [1] was 23 µM; in experiment [2], 42.9 µM.

As to `CCCCOP(=O)(OCCCC)C(NC(=O)COc1ccc(F)cc1Cl)c1ccccc1` (centres undefined), the figures for the IC50 in experiment [1] and in experiment [2] were 12.3 µM and 13.1 µM, respectively.

With `CCCCOP(=O)(OCCCC)C(NC(=O)COc1ccc(C(C)(C)C)cc1)c1ccc(OC)cc1` (centres undefined), the IC50 amounted to 13.3 µM in experiment [1] and 31.1 µM in experiment [2].

Consider `CCCCOP(=O)(OCCCC)C(NC(=O)COc1ccc(OC)cc1)c1ccccc1` (centres undefined), for which the values for the IC50 in experiment [1] and in experiment [2] were 25.5 µM and 41.2 µM, respectively.

For the molecule `CCCCOP(=O)(OCCCC)C(NC(=O)COc1cccc(C)c1C)c1ccc(OC)cc1` (centres undefined), the results for the IC50 in experiment [1] and in experiment [2] were 7.1 µM and 20.7 µM, respectively.

For `COP(=O)(OC)C(NC(=O)COc1ccc(Cl)c(C)c1)c1ccc(C)cc1` (centres undefined), the IC50 in experiment [1] and in experiment [2] was greater than 50 µM throughout.

Turning to `CCOP(=O)(OCC)C(NC(=O)COc1ccc(Cl)cc1C)c1ccc(OC)cc1` (centres undefined), the 50% inhibitory concentration (IC50) in experiment [1] and in experiment [2] was greater than 50 µM in each case.

As to `CCCCOP(=O)(OCCCC)C(NC(=O)COc1cc(Cl)c(Cl)cc1Cl)c1ccccc1` (centres undefined), the IC50 in experiment [1] is 15.9 µM; in experiment [2], greater than 50 µM.

Turning to `CCOP(=O)(OCC)C(NC(=O)COc1ccc(Cl)cc1Cl)c1ccc(OC)cc1` (centres undefined), the IC50 in experiment [1] and in experiment [2] was greater than 50 µM in each case.

For the molecule `O=c1[nH]cc(F)c(=O)[nH]1` [FLUOROURACIL], the values for the IC50 in experiment [1] and in experiment [2] were 9 µM and 13.5 µM, respectively.

`CCCCOP(=O)(OCCCC)C(NC(=O)COc1ccc(Cl)cc1C)c1ccccc1` (centres undefined): the IC50 in experiment [1] was found to be 12.3 µM; in experiment [2], 19.9 µM.

In the case of `CCCCOP(=O)(OCCCC)C(NC(=O)COc1cccc(C)c1C)c1ccccc1` (centres undefined), the figures for the IC50 in experiment [1] and in experiment [2] were 18.2 µM and 25.1 µM, respectively.

As for `CCOP(=O)(OCC)C(NC(=O)COc1cccc(C(F)(F)F)c1)c1ccc(OC)cc1` (centres undefined), the IC50 in experiment [1] and in experiment [2] was greater than 50 µM each time.

For `CCOP(=O)(OCC)C(NC(=O)COc1ccc([N+](=O)[O-])cc1)c1ccc(OC)cc1` (centres undefined), the IC50 in experiment [1] and in experiment [2] was greater than 50 µM throughout.

As for `CCCOP(=O)(OCCC)C(NC(=O)COc1cccc(C(F)(F)F)c1)c1ccc(OC)cc1` (centres undefined), the IC50 in experiment [1] was found to be 19.8 µM; in experiment [2] it was 38.5 µM.

As to `CCOP(=O)(OCC)C(NC(=O)COc1ccc(Cl)cc1)c1ccc(OC)cc1` (centres undefined), the IC50 in experiment [1] and in experiment [2] was greater than 50 µM throughout.

`CCCOP(=O)(OCCC)C(NC(=O)COc1ccc(Cl)cc1Cl)c1ccccc1` (centres undefined): the IC50 in experiment [1] came out at 16 µM; in experiment [2], 26 µM.

Turning to `COc1ccc(C(NC(=O)COc2cccc(C)c2C)P(=O)(OC)OC)cc1` (centres undefined), the IC50 in experiment [1] and in experiment [2] was greater than 50 µM in each case.

As for `CCCCOP(=O)(OCCCC)C(NC(=O)COc1ccc(Cl)cc1Cl)c1ccccc1` (centres undefined), the IC50 in experiment [1] was 17.8 µM; in experiment [2], 13.8 µM.

Turning to `CCCCOP(=O)(OCCCC)C(NC(=O)COc1ccc(Cl)c(C)c1)c1ccccc1` (centres undefined), the IC50 in experiment [1] amounted to 18.1 µM; in experiment [2], 43 µM.

For the molecule `CCCCOP(=O)(OCCCC)C(NC(=O)COc1ccccc1Cl)c1ccc(OC)cc1` (centres undefined), the IC50 is 14.5 µM in experiment [1] and 13.4 µM in experiment [2].

As to `CCCOP(=O)(OCCC)C(NC(=O)COc1cccc(C(F)(F)F)c1)c1ccccc1` (centres undefined), the IC50 in experiment [1] amounted to 21.6 µM; in experiment [2] it was 41.8 µM.

In the case of `CCCOP(=O)(OCCC)C(NC(=O)COc1ccc(Cl)cc1Cl)c1ccc(OC)cc1` (centres undefined), the IC50 in experiment [1] amounted to 17.4 µM; in experiment [2], 27.2 µM.

In general, IC50 refers to the midpoint of a concentration-inhibition curve. A low value points to inhibition by little substance.
